Assay results from ChEMBL document CHEMBL4396947, “Synthesis and characterization of novel isoform-selective IP6K1 inhibitors” (Bioorg Med Chem Lett, 2019).

Assays:
[1] = Half life in human microsomes at 1 uM in presence of NADPH; format: ADME, Microsome
Homo sapiens [2] = species on record: Homo sapiens; assay: Selectivity ratio of Ki for IP6K3 (unknown origin) to Ki for IP6K1 (unknown origin)
How it was run: (§1)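 Purified IP6K1, IP6K2 and IP6K3 were each tested in an ADP-Glo Max luminescence assay optimized for IP6K, with 1 mM ATP consumed as the kinase reaction proceeds. IC50 values from each isoform were converted to Ki with the Cheng-Prusoff equation, and the Ki ratio versus IP6K1 was taken.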

Homo sapiens [3] = species on record: Homo sapiens; assay: Selectivity ratio of Ki for IP6K2 (unknown origin) to Ki for IP6K1 (unknown origin); how it was run: as §1
[4] = target: Inositol hexakisphosphate kinase 3 (Homo sapiens, UniProt Q96PC2); assay: Inhibition of IP6K3 (unknown origin) in presence of ATP at Km concentration by Cheng-Prusoff equation analysis
How it was run: (§2)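 Purified IP6K isoforms run in the ADP-Glo Max kinase assay with 1 mM ATP. Measured IC50 values converted to Ki with the Cheng-Prusoff equation.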

[5] = target: T1, Inositol hexakisphosphate kinase 1 (Homo sapiens, UniProt Q92551); assay: Inhibition of IP6K1 (unknown origin) in presence of ATP at Km concentration by Cheng-Prusoff equation analysis; how it was run: as §2
Target sequence in this assay (Q92551 whole entry): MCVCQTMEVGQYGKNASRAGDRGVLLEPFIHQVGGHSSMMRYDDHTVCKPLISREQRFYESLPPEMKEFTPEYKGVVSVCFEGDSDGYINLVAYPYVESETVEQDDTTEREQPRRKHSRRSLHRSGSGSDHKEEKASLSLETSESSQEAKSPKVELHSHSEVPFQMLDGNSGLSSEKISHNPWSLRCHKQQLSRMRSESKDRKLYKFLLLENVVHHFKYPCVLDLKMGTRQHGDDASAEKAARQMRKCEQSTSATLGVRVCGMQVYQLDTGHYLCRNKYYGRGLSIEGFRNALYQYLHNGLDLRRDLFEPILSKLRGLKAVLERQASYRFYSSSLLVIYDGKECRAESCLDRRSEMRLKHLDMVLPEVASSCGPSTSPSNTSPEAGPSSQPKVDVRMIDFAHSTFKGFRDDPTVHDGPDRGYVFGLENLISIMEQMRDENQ

[6] = target: T1, Inositol hexakisphosphate kinase 1; assay: Inhibition of IP6K1 (unknown origin) incubated for 30 mins using IP6 as substrate in presence of ATP by ADP-Glo reagent based luminescence assay; conditions: read-out: IC50
How it was run: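 Luminescent ADP-Glo Max format adapted for IP6K, with purified enzyme and ATP at 1 mM, which is consumed as the kinase reaction proceeds. IC50 taken from the resulting inhibition data.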
Target sequence in this assay (Q92551 whole entry): as above

[7] = target: ALK tyrosine kinase receptor (Homo sapiens) (UniProt Q9UM73); assay: Inhibition of human recombinant ALK (1058 to end residues) assessed as residual activity at 10 uM using KKKSPGEYVNIEF as substrate incubated for 40 mins in presence of [gamma-33P]ATP at Km concentration by radiometric assay relative to control
[8] = target: 5'-AMP-activated protein kinase catalytic subunit alpha-1 (Homo sapiens) (UniProt Q13131); assay: Inhibition of human full length recombinant AMPKalpha1 assessed as residual activity at 10 uM using AMARAASAAALAR as substrate incubated for 40 mins in presence of [gamma-33P]ATP at Km concentration by radiometric assay relative to control
[9] = target: CDK7/Cyclin H/MNAT1 (Homo sapiens) (UniProt P51946+P50613+P51948); assay: Inhibition of human full length recombinant CDK7/cyclinH/MAT1 assessed as residual activity at 10 uM using peptide as substrate incubated for 40 mins in presence of [gamma-33P]ATP at Km concentration by radiometric assay relative to control; format: protein-complex assay
[10] = target: Serine/threonine-protein kinase Chk1 (Homo sapiens) (UniProt O14757); assay: Inhibition of human full length recombinant CHK1 assessed as residual activity at 10 uM using KKKVSRSGLYRSP as substrate incubated for 40 mins in presence of [gamma-33P]ATP at Km concentration by radiometric assay relative to control
[11] = target: Casein kinase II subunit alpha' (Homo sapiens) (UniProt P19784); assay: Inhibition of recombinant full length human CK2alpha2 assessed as residual activity at 10 uM using RRRDDDSDDD as substrate incubated for 40 mins in presence of [gamma-33P]ATP at Km concentration by radiometric assay relative to control
[12] = target: Epidermal growth factor receptor (Homo sapiens) (UniProt P00533); assay: Inhibition of recombinant human EGFR (696 to end residues) assessed as residual activity at 10 uM using poly (Glu,Tyr) 4:1 as substrate incubated for 40 mins in presence of [gamma-33P]ATP at Km concentration by radiometric assay relative to control
[13] = target: Inhibitor of nuclear factor kappa-B kinase subunit alpha (Homo sapiens) (UniProt O15111); assay: Inhibition of human full length recombinant IKKalpha assessed as residual activity at 10 uM using peptide as substrate incubated for 40 mins in presence of [gamma-33P]ATP at Km concentration by radiometric assay relative to control
[14] = target: Serine/threonine-protein kinase mTOR (Homo sapiens) (UniProt P42345); assay: Inhibition of full length recombinant human mTOR assessed as residual activity at 10 uM incubated for 40 mins in presence of [gamma-33P]ATP at Km concentration by radiometric assay relative to control
[15] = target: Serine/threonine-protein kinase Nek2 (Homo sapiens) (UniProt P51955); assay: Inhibition of full length recombinant human NEK2 assessed as residual activity at 10 uM using myelin basic protein as substrate incubated for 40 mins in presence of [gamma-33P]ATP at Km concentration by radiometric assay relative to control
Homo sapiens [16] = species on record: Homo sapiens; assay: Inhibition of recombinant human PAK2 L150F/P225T/A339 deletion/V383I mutant (3 to end residues) assessed as residual activity at 10 uM using KEAKEKRQEQIAKR as substrate incubated for 40 mins in presence of [gamma-33P]ATP at Km concentration by radiometric assay relative to control
[17] = target: Serine/threonine-protein kinase PLK3 (Homo sapiens) (UniProt Q9H4B4); assay: Inhibition of recombinant human Plk3 (19 to 301 residues) assessed as residual activity at 10 uM using casein as substrate incubated for 40 mins in presence of [gamma-33P]ATP at Km concentration by radiometric assay relative to control
[18] = target: Ribosomal protein S6 kinase alpha-1 (Homo sapiens) (UniProt Q15418); assay: Inhibition of recombinant full length human RSK1 assessed as residual activity at 10 uM using KKKNRTLSVA as substrate incubated for 40 mins in presence of [gamma-33P]ATP at Km concentration by radiometric assay relative to control
[19] = target: PI3K p110 beta/p85 alpha (Homo sapiens) (UniProt P27986+P42338); assay: Inhibition of recombinant full length human PI3K p110beta/p85alpha assessed as residual activity at 10 uM incubated for 40 mins in presence of [gamma-33P]ATP at Km concentration by radiometric assay relative to control; format: protein-complex assay
Homo sapiens [20] = species on record: Homo sapiens; assay: Inhibition of recombinant full length human PI3K p120gamma R459Q mutant assessed as residual activity at 10 uM using phosphatidylinositol-4,5 bisphosphate as substrate incubated for 40 mins in presence of [gamma-33P]ATP at Km concentration by radiometric assay relative to control
Homo sapiens [21] = species on record: Homo sapiens; assay: Inhibition of recombinant full length human PI3K p110delta/p85alpha N253S mutant assessed as residual activity at 10 uM incubated for 40 mins in presence of [gamma-33P]ATP at Km concentration by radiometric assay relative to control
[22] = target: PI3-kinase p110-alpha/p85-alpha (Homo sapiens) (UniProt P27986+P42336); assay: Inhibition of recombinant full length human PI3K p110alpha/p85alpha assessed as residual activity at 10 uM incubated for 40 mins using phosphatidylinositol-4,5 bisphosphate as substrate in presence of [gamma-33P]ATP at Km concentration by radiometric assay relative to control; format: protein-complex assay
[23] = target: T1, Inositol hexakisphosphate kinase 1; assay: Binding affinity to IP6K1 (unknown origin) assessed as change in melting temperature at 11.1 uM by SYPRO orange dye based assay
Target sequence in this assay (Q92551 whole entry, looked up): as the sequence (Q92551 whole entry) above

Chain of PI3K p110 beta/p85 alpha (Homo sapiens) (P27986 2-724 limits assumed): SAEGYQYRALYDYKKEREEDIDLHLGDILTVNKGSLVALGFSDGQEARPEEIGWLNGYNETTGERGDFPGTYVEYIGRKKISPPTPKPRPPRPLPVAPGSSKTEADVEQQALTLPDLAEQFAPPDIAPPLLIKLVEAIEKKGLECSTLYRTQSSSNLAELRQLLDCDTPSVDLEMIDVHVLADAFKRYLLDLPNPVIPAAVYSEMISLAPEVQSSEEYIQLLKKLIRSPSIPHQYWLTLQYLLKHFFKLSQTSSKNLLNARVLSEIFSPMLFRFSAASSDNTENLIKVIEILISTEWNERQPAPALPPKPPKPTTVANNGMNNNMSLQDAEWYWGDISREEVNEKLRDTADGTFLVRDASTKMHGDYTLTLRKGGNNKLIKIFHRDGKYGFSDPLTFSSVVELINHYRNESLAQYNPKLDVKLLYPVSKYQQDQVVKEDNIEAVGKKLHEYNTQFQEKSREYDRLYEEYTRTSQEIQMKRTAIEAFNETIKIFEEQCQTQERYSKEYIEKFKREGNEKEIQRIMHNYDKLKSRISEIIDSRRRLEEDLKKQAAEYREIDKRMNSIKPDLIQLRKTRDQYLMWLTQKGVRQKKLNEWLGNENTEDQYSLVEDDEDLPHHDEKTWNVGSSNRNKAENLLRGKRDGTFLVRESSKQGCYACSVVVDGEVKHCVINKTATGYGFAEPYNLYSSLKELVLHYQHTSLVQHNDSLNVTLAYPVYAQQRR
Chain of PI3K p110 beta/p85 alpha (Homo sapiens) (P42338 whole entry partner): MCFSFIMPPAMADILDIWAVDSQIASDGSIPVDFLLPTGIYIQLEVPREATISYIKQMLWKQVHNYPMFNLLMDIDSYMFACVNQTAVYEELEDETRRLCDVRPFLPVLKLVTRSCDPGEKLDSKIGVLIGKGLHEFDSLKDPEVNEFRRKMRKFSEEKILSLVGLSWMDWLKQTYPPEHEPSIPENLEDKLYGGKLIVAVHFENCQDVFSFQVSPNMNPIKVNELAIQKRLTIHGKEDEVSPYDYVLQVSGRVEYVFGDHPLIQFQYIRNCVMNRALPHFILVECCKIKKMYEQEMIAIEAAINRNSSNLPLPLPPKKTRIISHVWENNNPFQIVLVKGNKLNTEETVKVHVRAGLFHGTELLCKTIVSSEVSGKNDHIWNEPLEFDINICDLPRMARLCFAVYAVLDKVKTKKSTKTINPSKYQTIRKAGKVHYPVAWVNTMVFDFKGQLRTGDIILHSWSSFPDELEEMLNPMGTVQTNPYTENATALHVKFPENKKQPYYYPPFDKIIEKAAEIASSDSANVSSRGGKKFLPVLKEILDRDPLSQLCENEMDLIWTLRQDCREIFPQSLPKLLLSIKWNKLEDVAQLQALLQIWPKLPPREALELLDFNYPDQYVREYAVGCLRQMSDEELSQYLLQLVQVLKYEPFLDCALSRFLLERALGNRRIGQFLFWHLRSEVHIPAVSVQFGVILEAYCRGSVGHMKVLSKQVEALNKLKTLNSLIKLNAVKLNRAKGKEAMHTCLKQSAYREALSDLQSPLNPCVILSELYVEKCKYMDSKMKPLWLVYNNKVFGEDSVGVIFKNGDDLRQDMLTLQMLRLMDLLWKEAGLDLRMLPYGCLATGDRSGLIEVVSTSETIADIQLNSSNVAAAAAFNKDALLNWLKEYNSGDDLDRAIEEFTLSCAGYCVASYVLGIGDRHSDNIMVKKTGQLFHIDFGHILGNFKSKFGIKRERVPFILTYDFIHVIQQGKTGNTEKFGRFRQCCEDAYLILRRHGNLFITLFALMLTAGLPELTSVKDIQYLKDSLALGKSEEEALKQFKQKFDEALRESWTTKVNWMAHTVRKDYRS
Chain of Serine/threonine-protein kinase PLK3 (Homo sapiens) (Q9H4B4 whole entry, looked up, the tested form may be a part): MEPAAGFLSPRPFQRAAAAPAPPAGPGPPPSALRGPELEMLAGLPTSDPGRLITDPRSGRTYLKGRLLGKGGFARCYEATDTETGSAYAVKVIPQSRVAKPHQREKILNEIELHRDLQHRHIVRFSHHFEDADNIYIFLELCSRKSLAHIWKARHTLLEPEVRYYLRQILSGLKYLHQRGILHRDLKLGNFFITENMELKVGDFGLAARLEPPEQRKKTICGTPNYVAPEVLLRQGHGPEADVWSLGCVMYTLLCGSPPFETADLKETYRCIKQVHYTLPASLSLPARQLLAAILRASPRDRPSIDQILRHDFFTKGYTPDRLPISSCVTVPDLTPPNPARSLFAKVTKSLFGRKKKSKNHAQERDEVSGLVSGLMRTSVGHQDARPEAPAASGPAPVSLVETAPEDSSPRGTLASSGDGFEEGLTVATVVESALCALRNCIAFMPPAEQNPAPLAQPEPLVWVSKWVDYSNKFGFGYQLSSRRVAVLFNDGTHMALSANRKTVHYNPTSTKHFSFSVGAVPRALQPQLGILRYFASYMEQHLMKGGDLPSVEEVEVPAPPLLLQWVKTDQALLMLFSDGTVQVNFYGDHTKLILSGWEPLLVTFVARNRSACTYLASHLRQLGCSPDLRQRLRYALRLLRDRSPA
Chain of ALK tyrosine kinase receptor (Homo sapiens) (Q9UM73 19-1620 limits assumed): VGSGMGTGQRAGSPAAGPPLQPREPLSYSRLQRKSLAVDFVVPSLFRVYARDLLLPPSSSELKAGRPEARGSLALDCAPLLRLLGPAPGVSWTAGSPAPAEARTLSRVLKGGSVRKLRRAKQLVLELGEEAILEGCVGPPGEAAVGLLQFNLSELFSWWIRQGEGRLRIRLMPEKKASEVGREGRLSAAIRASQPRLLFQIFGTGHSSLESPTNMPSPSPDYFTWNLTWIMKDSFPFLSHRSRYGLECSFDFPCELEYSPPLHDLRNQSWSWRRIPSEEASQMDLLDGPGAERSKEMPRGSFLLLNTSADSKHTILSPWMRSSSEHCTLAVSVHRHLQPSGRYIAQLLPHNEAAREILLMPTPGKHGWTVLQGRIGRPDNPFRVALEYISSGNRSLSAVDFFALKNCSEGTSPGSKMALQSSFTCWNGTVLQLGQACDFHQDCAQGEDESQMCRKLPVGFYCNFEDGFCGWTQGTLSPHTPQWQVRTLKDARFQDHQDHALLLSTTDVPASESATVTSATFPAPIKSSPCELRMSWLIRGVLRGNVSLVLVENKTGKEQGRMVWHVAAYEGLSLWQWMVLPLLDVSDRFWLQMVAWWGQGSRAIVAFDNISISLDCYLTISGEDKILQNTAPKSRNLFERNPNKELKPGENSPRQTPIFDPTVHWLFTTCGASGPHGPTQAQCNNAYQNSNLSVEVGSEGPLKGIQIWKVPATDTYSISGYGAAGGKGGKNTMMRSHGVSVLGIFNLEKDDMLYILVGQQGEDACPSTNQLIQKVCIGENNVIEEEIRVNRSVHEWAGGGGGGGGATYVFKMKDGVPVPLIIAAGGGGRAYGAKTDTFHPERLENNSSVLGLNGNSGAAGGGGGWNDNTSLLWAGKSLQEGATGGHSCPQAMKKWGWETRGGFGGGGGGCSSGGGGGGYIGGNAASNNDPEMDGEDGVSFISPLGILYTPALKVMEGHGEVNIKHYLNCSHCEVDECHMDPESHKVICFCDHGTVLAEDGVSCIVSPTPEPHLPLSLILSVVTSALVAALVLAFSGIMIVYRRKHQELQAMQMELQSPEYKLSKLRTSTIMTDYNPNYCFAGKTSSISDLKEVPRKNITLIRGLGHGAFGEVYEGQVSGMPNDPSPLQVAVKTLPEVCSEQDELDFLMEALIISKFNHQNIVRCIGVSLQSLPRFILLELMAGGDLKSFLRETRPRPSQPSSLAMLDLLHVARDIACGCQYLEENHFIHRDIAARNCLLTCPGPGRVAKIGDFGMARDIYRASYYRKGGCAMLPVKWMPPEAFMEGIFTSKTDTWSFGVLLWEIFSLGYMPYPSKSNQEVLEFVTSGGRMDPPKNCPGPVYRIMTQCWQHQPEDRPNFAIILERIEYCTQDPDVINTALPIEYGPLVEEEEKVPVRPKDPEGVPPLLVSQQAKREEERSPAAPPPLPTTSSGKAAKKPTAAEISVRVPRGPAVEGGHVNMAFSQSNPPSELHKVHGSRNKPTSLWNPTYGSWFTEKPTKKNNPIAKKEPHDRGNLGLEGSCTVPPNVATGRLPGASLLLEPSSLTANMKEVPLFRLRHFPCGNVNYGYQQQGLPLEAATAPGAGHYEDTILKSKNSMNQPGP
Chain of Serine/threonine-protein kinase Chk1 (Homo sapiens) (O14757 whole entry): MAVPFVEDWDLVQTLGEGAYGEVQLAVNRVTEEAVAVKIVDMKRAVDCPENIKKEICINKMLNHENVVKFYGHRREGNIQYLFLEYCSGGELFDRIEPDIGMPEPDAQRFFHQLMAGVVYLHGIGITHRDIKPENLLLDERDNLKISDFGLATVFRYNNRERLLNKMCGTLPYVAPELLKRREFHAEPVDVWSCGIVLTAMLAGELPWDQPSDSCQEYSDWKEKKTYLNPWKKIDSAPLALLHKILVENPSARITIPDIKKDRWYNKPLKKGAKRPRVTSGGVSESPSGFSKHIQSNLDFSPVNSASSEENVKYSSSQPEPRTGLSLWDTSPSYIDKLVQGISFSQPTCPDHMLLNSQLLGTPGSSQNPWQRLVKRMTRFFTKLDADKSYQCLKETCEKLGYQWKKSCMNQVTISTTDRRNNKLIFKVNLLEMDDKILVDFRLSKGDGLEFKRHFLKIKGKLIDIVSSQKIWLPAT

COc1ccc2c(CCNc3nc(NCc4ccc(=O)[nH]c4)c4nc[nH]c4n3)c[nH]c2c1
t1/2 [1]: 42 min
Ratio Ki (Homo sapiens [2]): 48.1
Ratio Ki (Homo sapiens [3]): 24.4
Ki [4]: 9620 nM
Ki [5]: 200 nM
IC50 [6]: 750 nM
Activity [7]: 88%
Activity [8]: 97%
Activity [9]: 48%
Activity [10]: 91%
Activity [11]: 100%
Activity [12]: 75%
Activity [13]: 109%
Activity [14]: 85%
Activity [15]: 87%
Activity (Homo sapiens [16]): 98%
Activity [17]: 109%
Activity [18]: 45%
Activity [19]: 93%
Activity (Homo sapiens [20]): 94%
Activity (Homo sapiens [21]): 95%
Activity [22]: 99%
ΔTm [23]: 5.5 °C
